Values after ≈ are worked out from the molar mass of the structure shown.
Legend:
[1] = Cytotoxicity against mouse RAW264.7 cells assessed as reduction in cell viability incubated for 48 hrs by MTT assay; assay type: cell-based
Procedure, shortened: (§1)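 RAW 264.7 macrophages and HepG2 cells were cultured in DMEM at 37 °C, 5% CO2. For the assay, 10⁵ cells/well were preincubated for 24 h, then exposed to compounds at […] for 48 h, in duplicate. MTT (5 mg/mL in PBS) was added for 2 h and absorbance read at 570 nm. Untreated wells served as the negative control. CC50 obtained by regression analysis.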

[2] = test system: Mycobacterium tuberculosis; experiment: Antimycobacterial activity against Mycobacterium tuberculosis H37Ra ATCC 25177 assessed as inhibition of bacterial growth incubated for 9 days by resazurin microtiter assay; assay type: functional; details: H37Ra ATCC 25177, 216 h, time 9 day
Procedure, shortened: (§2)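 REMA broth microdilution in 7H9-S medium, run in duplicate. Test compounds were serially two-fold diluted on the plate from 64 to 0.5 µg/mL. Inoculum taken from fresh Löwenstein-Jensen culture, adjusted to McFarland no. 1 and diluted 1:20. Plates were sealed and incubated at 37 °C in normal atmosphere for 9 days, then resazurin was added. Rifampicin and ethambutol served as standards. MIC reported in µg/mL.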

[3] = Cytotoxicity against human HepG2 cells assessed as reduction in cell viability incubated for 48 hrs by MTT assay; assay type: cell-based; procedure, shortened: as §1
[4] = test system: Mycobacterium tuberculosis; experiment: Antimycobacterial activity against Mycobacterium tuberculosis H37Rv ATCC 27294 assessed as inhibition of bacterial growth incubated for 9 days by resazurin microtiter assay; assay type: functional; details: H37Rv ATCC 27294, 216 h, time 9 day; procedure, shortened: as §2
[5] = Selectivity index, ratio of CC50 for human HepG2 cells to MIC for antimycobacterial activity against Mycobacterium tuberculosis H37Rv ATCC 27294; assay type: toxicity; details: read-out: Selectivity Index
[6] = Selectivity index, ratio of CC50 for mouse RAW264.7 cells to MIC for antimycobacterial activity against Mycobacterium tuberculosis H37Rv ATCC 27294; assay type: toxicity; details: read-out: Selectivity Index
[7] = Cytotoxicity against human AGP01 cells assessed as inhibition of cell proliferation at 25 uM incubated for 72 hrs by MTT assay relative to control; assay type: functional; parameters: scale not given: the % may be the effect or the level left
Procedure, shortened: (§3)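 Tumor lines from NCI. PC-3, HCT-116 and NCIH-460 were grown in RPMI 1640; SKMEL-103 and AGP-01 in DMEM; all with 10% FBS at 37 °C, 5% CO2. Seeding was 0.3×10⁶ cells/mL for SKMEL-103 and AGP-01, 0.1×10⁶ for PC-3 and NCIH-460, and 0.7×10⁵ for HCT-116. Cells were exposed to compound at 25 µM for 72 h. Cells were centrifuged, 1% MTT added for 3 h, formazan dissolved in DMSO and read at 570 nm.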

[8] = test system: HCT-116; experiment: Cytotoxicity against human HCT-116 cells assessed as inhibition of cell proliferation at 25 uM incubated for 72 hrs by MTT assay relative to control; assay type: functional; parameters: scale not given: the % may be the effect or the level left; procedure, shortened: as §3
[9] = test system: SK-MEL-103; experiment: Cytotoxicity against human SK-MEL-103 cells assessed as inhibition of cell proliferation at 25 uM incubated for 72 hrs by MTT assay relative to control; assay type: functional; parameters: scale not given: the % may be the effect or the level left; procedure, shortened: as §3
[10] = test system: PC-3; experiment: Cytotoxicity against human PC-3 cells assessed as inhibition of cell proliferation at 25 uM incubated for 72 hrs by MTT assay relative to control; assay type: functional; parameters: scale not given: the % may be the effect or the level left; procedure, shortened: as §3
[11] = test system: NCI-H460; experiment: Cytotoxicity against human NCI-H460 cells assessed as inhibition of cell proliferation at 25 uM incubated for 72 hrs by MTT assay relative to control; assay type: functional; parameters: scale not given: the % may be the effect or the level left; procedure, shortened: as §3

SMILES | CC50 at 48 h [1] [µg/mL] | MIC [2] [µg/mL] | CC50 at 48 h [3] [µg/mL] | MIC [4] [µg/mL] | selectivity ratio [5] | selectivity ratio [6] | Activity [7] [%] | Activity [8] [%] | Activity [9] [%] | Activity [10] [%] | Activity [11] [%]
CC[C@@H](CO)NCCN[C@@H](CC)CO [ETHAMBUTOL] | ≥ 400 | 1 (≈ 4.89 µM) | > 400 | 1 (≈ 4.89 µM) |  |  |  |  |  |  | 
CC(=O)OC[C@H]1O[C@H](OC[C@H](Cn2cc(COc3ccc(-c4noc(NC5CCCCC5)n4)cc3)nn2)OC(C)=O)C=C[C@@H]1OC(C)=O | 33.3 (≈ 49.8 µM) | 16 (≈ 23.9 µM) | 99.5 (≈ 149 µM) | 16 (≈ 23.9 µM) | 6.21 | 2.08 |  |  |  |  | 
C#CCN(c1nc(-c2ccc([N+](=O)[O-])cc2)no1)C1CCCCC1 | 26.7 (≈ 81.9 µM) | ≥ 64 | 43.7 (≈ 134 µM) | ≥ 64 | < 0.68 | < 0.41 | 52.5 | 37.2 | 18.5 | 53.7 | 
CO[C@H]1/C=C/O[C@@]2(C)Oc3c(C)c(O)c4c(O)c(c(/C=N/N5CCN(C)CC5)c(O)c4c3C2=O)NC(=O)/C(C)=C\C=C\[C@H](C)[C@H](O)[C@@H](C)[C@@H](O)[C@@H](C)[C@H](OC(C)=O)[C@@H]1C [RIFAMPIN] | 80.4 (≈ 97.7 µM) | 0.062 (≈ 0.0753 µM) | 176 (≈ 214 µM) | 0.125 (≈ 0.152 µM) | 1410 | 643 |  |  |  |  | 
C#CCN(c1nc(-c2ccc(C)cc2)no1)C1CCCCC1 | 17.6 (≈ 59.5 µM) | 64 (≈ 217 µM) | 91.9 (≈ 311 µM) | ≥ 64 | < 1.43 | < 0.27 |  |  |  |  | 
CC(=O)OC[C@H]1O[C@H](OC[C@H](Cn2cc(COc3ccc(-c4noc(C)n4)cc3)nn2)OC(C)=O)C=C[C@@H]1OC(C)=O | 112 (≈ 191 µM) | ≥ 64 | 37.7 (≈ 64.3 µM) | ≥ 64 | < 0.58 | < 1.74 |  |  |  |  | 
C#CCN(c1nc(-c2ccc(Br)cc2)no1)C1CCCCC1 | 15.7 (≈ 43.5 µM) | 32 (≈ 88.8 µM) | 102 (≈ 283 µM) | 32 (≈ 88.8 µM) | 3.18 | 0.48 |  |  |  |  | 
CCCCCCCCCCc1cn(C[C@@H](CO[C@@H]2C=C[C@H](OC(C)=O)[C@@H](COC(C)=O)O2)OC(C)=O)nn1 | 30.4 (≈ 56.5 µM) | 64 (≈ 119 µM) | 59 (≈ 110 µM) | 64 (≈ 119 µM) | 0.92 | 0.47 |  |  |  |  | 
CC(=O)OC[C@H]1O[C@H](OC[C@@H](Cn2cc(CN(c3nc(-c4ccc(-c5cn(C[C@H](CO[C@@H]6C=C[C@H](OC(C)=O)[C@@H](COC(C)=O)O6)OC(C)=O)nn5)cc4)no3)C3CCCCC3)nn2)OC(C)=O)C=C[C@@H]1OC(C)=O | 117 (≈ 111 µM) | ≥ 64 | 11.8 (≈ 11.2 µM) | ≥ 64 | < 0.18 | < 1.82 |  |  |  |  | 
O=[N+]([O-])c1ccc(-c2noc(NC3CCCCC3)n2)cc1 |  |  |  |  |  |  | 53.2 |  | 50.7 | 20.3 | 10.4
C#CCN(c1nc(-c2ccc(C#C)cc2)no1)C1CCCCC1 | 13.1 (≈ 42.9 µM) |  | 27.9 (≈ 91.5 µM) | ≥ 64 | < 0.43 | < 0.2 |  |  |  |  | 
CC(=O)OC[C@H]1O[C@H](OC[C@@H](Cn2cc(CN(c3nc(-c4cccc(Br)c4)no3)C3CCCCC3)nn2)OC(C)=O)C=C[C@@H]1OC(C)=O |  |  |  |  |  |  | 59.9 |  | 52.3 | 45.5 | 27.1
CC(=O)OC[C@H]1O[C@H](OC[C@@H](Cn2cc(CN(c3nc(-c4ccc(Cl)cc4)no3)C3CCCCC3)nn2)OC(C)=O)C=C[C@@H]1OC(C)=O | 35.5 (≈ 51.7 µM) | 64 (≈ 93.1 µM) | 46.9 (≈ 68.3 µM) | 64 (≈ 93.1 µM) | 0.73 | 0.55 |  |  |  |  | 
O=[N+]([O-])c1cccc(-c2noc(NC3CCCCC3)n2)c1 |  |  |  |  |  |  | 11.6 | 14.1 | 32 | 9.9 | 
C#CCOc1ccc(-c2noc(N(CC#C)C3CCCCC3)n2)cc1 | 101 (≈ 300 µM) | ≥ 64 | > 200 | 64 (≈ 191 µM) | > 3.12 | 1.57 |  |  |  |  | 
CC(=O)OC[C@H]1O[C@H](OC[C@@H](Cn2cc(CN(c3nc(-c4ccc(Br)cc4)no3)C3CCCCC3)nn2)OC(C)=O)C=C[C@@H]1OC(C)=O | 39.1 (≈ 53.5 µM) | 4 (≈ 5.47 µM) | 47.6 (≈ 65.1 µM) | 8 (≈ 10.9 µM) | 5.95 | 4.89 |  |  |  |  | 
CC(=O)OC[C@H]1O[C@H](OC[C@H](Cn2cc(-c3ccc(-c4noc(NC5CCCCC5)n4)cc3)nn2)OC(C)=O)C=C[C@@H]1OC(C)=O | 16.3 (≈ 25.5 µM) | ≥ 64 | 79.8 (≈ 125 µM) | ≥ 64 | < 1.24 | < 0.25 |  |  |  |  | 
C#CCN(c1nc(-c2ccc(C(F)(F)F)cc2)no1)C1CCCCC1 | 38.3 (≈ 110 µM) | 64 (≈ 183 µM) | 61.9 (≈ 177 µM) | 32 (≈ 91.6 µM) | 1.93 | 1.2 |  |  |  |  | 
C#CCN(c1nc(-c2ccc(Cl)cc2)no1)C1CCCCC1 | 15.1 (≈ 47.9 µM) | 32 (≈ 101 µM) | 41.3 (≈ 131 µM) | 16 (≈ 50.7 µM) | 2.58 | 0.95 |  |  |  |  | 
CC(=O)OC[C@H]1O[C@H](OC[C@@H](CN=[N+]=[N-])OC(C)=O)C=C[C@@H]1OC(C)=O | 106 (≈ 286 µM) | ≥ 64 | > 200 | ≥ 64 |  | < 1.66 |  |  |  |  | 
CC(=O)OC[C@H]1O[C@H](OC[C@@H](Cn2cc(CN(c3nc(-c4cccc([N+](=O)[O-])c4)no3)C3CCCCC3)nn2)OC(C)=O)C=C[C@@H]1OC(C)=O | 100 (≈ 144 µM) | ≥ 64 | > 200 | ≥ 64 |  | < 1.56 | 44.7 | 27.7 | 42.2 | 38.4 | 
CC(=O)OC[C@H]1O[C@H](OC[C@@H](Cn2cc(COc3ccc(-c4noc(N(Cc5cn(C[C@H](CO[C@@H]6C=C[C@H](OC(C)=O)[C@@H](COC(C)=O)O6)OC(C)=O)nn5)C5CCCCC5)n4)cc3)nn2)OC(C)=O)C=C[C@@H]1OC(C)=O | > 200 | ≥ 64 | 47 (≈ 43.6 µM) | ≥ 64 | < 0.73 |  |  |  |  |  | 
